# Assay outcomes from PubChem BioAssay.
# The list is not random: actives were taken first. Their share in the collection is about 2.5%.
# bovine MsrA act: bovine methionine sulfoxide reductase A activation; purified bovine MsrA, absorbance read-out; AID 602163; activation, % at 10.6 µM; actives 0.3% (n = 360,000); in the data active means activation above about 7.5%;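 further: 0% = vehicle and 100% = reference activator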
# NadD block: NadD (S. aureus) enzyme inhibition. purified NadD enzyme, colorimetric absorbance read-out. inhibition, % at 20 µM. actives 0.78% (n = 360,000). AID 602399; in the data active means inhibition above about 26%
# NR2E3 ag-1: agonists of human nuclear receptor NR2E3 | Q9Y5X4 | GST-NR2E3/biotin-RetCOR TR-FRET, 1536-well | inhibition of corepressor binding, % at 4.78 µM | actives 0.12% (n = 320,000) | AID 2300;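 active means percent inhibition above the cutoff of mean plus 3 SD of all tested compounds, set per screening campaign, cut at about 20% in these data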;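 further: 0% = DMSO wells and 100% = biotin wells as full block of FRET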
#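 Material: NR2E3–RetCOR corepressor complex | Quantity: 1.35 nM GST-tagged NR2E3 final | Schedule: 5 h at 4 °C | Replication: Singlicate compound wells | Reagent: RetCOR corepressor, biotinylated, 7 nM | Controls: Biotin wells as high control, 0.6% DMSO wells as low control | Signal: TR-FRET, Eu(K)-anti-GST donor, streptavidin-D2 acceptor, ex 340, em 617/671 nm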
# GalR3 antagonist: blocks the human galanin receptor 3. inhibition, % at 3 µM. actives 0.44% (n = 360,000). O60755. HEK293 GalR3-CNG cAMP membrane potential fluorescence; galR3 body fused to GalR1 C-terminus. AID 651719;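 active means inhibition above the screen-wide average plus 3 SD, cut at about 13% in these data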;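 further: forskolin and galanin both at EC90 stimulate the cells; cAMP rise reported by CNG channel membrane potential dye signal; 0% = forskolin plus galanin with DMSO and 100% = forskolin alone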
# Target sequence (O60755 1-299 limits assumed): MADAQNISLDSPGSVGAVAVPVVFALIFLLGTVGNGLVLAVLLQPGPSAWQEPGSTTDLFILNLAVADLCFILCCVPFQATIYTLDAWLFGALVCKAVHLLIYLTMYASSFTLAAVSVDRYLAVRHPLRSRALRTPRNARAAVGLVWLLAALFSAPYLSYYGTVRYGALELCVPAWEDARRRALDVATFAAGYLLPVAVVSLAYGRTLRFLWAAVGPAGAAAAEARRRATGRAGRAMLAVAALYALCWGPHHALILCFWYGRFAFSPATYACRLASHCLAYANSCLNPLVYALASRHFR
# NR2E3 ag-2: agonists of human NR2E3 nuclear receptor; inhibition of corepressor binding, % at 3.98 µM; CHO-S Gal4-NCOR/VP16-NR2E3 two-hybrid, luciferase; actives 0.35% (n = 360,000);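 active means inhibition above the mean of all tested compounds plus 3 SD, cut at about 70% in these data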;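 further: 0% = DMSO with NR2E3 transfected cells and 100% = cells lacking NR2E3 construct; higher means lower luciferase signal from less NR2E3 corepressor binding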
# MsrA inhibitor: inhibits bovine methionine sulfoxide reductase A; actives 0.75% (n = 360,000); purified bovine MsrA, absorbance read-out; inhibition, % at 15.5 µM; in the data active means inhibition above about 4.5%;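 further: 0% = vehicle wells with enzyme and 100% = reference inhibitor wells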
# NadD inh conf: confirmation of Staphylococcus aureus NadD inhibitors; shares compounds with NadD block; purified S. aureus NadD, colorimetric enzyme assay; inhibition, % at 20 µM; actives 13% (n = 2,000); AID 624309; in the data active means inhibition mostly above about 42%, no sharp cut-off; inactive means mostly below about 42%
# * = called active by the depositor; nt = no result given.
SMILES,bovine MsrA act,NadD block,NR2E3 ag-1,GalR3 antagonist,NR2E3 ag-2,MsrA inhibitor,NadD inh conf
Cc1cc(-c2csc(N)n2)c(C)n1CCC(C)C,-3,34*,7,-2,-15,0,11
COc1ccc2[nH]c3c(c2c1)CCN1C(=O)N([C@@H](C)C(=O)NCCc2ccc(F)cc2)C(=O)[C@]31C,-4,-3,-1,1,-8,0,nt
O=C(Cc1cc(=O)[nH][nH]1)N/N=C/C=C/c1ccccc1,0,34*,0,6,-5,1,64*
COC(=O)c1ccccc1S(=O)(=O)N(CCCO)Cc1cc2c(C)ccc(C)c2[nH]c1=O,2,-4,0,-5,16,2,nt
CCOc1ccc(CCN2C(=S)N([C@@H](Cc3ccc(O)cc3)CN3CCC[C@@H]3CN3C(=S)NC[C@@H]3Cc3ccc(O)cc3)C[C@@H]2Cc2ccc(O)cc2)cc1,-3,36*,nt,-5,-16,-1,23
C=CCNc1nc(N)c([N+](=O)[O-])c(NCc2ccccc2)n1,-4,0,-1,nt,-1,nt,nt
O=C(NCCc1ccccc1Cl)[C@@H]1CCCN1C(=O)[C@@H](NS(=O)(=O)c1ccc(F)cc1F)c1ccccc1,nt,nt,nt,-5,nt,0,nt
Cc1c(Cl)ccc2c(C(=O)Nc3cc(C(C)(C)C)on3)cc(-c3ccccn3)nc12,-4,34*,1,-3,-13,-1,11
CCNC(=O)CC(=O)Nc1ccccc1C(=O)O,-11,1,0,-4,7,-1,nt
O=C(NCc1ccccc1)c1ccc(CS(=O)(=O)c2ccccc2)o1,-15,2,-1,4,26,0,nt
CCOC(=O)C1=C(C)N=c2s/c(=C\c3ccc(OCC(=O)O)c(OC)c3)c(=O)n2C1c1ccc(OC)cc1 (stereo not given),-1,6,-3,-9,-3,2,nt
COc1ccc(S(=O)(=O)Nc2cccc(-c3ccc(N4CCCCCC4)nn3)c2)cc1OC,-4,23,0,-7,-14,0,nt
O=C(NCCS(=O)(=O)N1CCN(c2ccccc2)CC1)C1CC(=O)N(c2ccc(F)cc2)C1 (stereo not given),-1,2,1,0,-28,1,nt
CCc1ccc2[nH]c(=O)c(C3C(C#N)=C(N)Oc4c3ccc3cccnc43)cc2c1 (stereo not given),-12,38*,4,-2,-16,1,9
Cc1ccc(NC(=O)C(OC(=O)c2ccc(NC(N)=O)cc2)c2ccccc2)cc1Cl (stereo not given),-4,10,3,0,-35,-2,nt
CN(C)/C=C1\C(=O)N(c2ccc(Cl)c(Cl)c2)CS1(=O)=O,-1,33*,-2,-4,-19,-1,-1
CC1(C)Cc2c(sc3c2c(=N)n(Cc2ccco2)c(=O)n3Cc2ccc(Cl)cc2)CO1,-3,32*,-1,-3,-10,0,20
CCOC(=O)CSc1nnc(-c2ccoc2C)n1-c1ccc(C)cc1,-2,-4,-1,-1,-41,0,nt
COC(=O)c1ccc(N2C(c3cc(OC)cc(OC)c3)=Cc3ccc(-c4cccnc4)cc3C2CC(=O)C2CC2)cc1 (stereo not given),-5,32*,nt,0,-4,2,22
Cc1ccc(-c2csc(N3CCN(S(=O)(=O)c4ccc5c(c4)NC(=O)CO5)CC3)n2)cc1,-2,39*,-2,-1,-6,0,8
CCN(CC)S(=O)(=O)c1ccc(C(=O)Nc2nnc(NC(=S)Nc3ccccc3)s2)cc1,-6,47*,2,-9,-13,2,22
O=C1OC(c2cccs2)=N/C1=C\c1ccc(-c2ccccc2Cl)o1,-4,39*,nt,-5,-6,4,4
COc1ccc(C)c2sc(N(CCCN(C)C)C(=O)c3ccc(S(=O)(=O)N(C)C)cc3)nc12,-2,-2,2,-8,-8,0,nt
O=C(NC(=S)N1CCN(c2ccc(Cl)cc2[N+](=O)[O-])CC1)c1cccs1,-1,4,2,nt,9,nt,nt
COc1cc(/C=N/NC(=O)Cn2nc([N+](=O)[O-])cc2C)cc(Br)c1OCc1ccccc1,-2,35*,0,-4,-22,4,10
